For experiment [1], the system named is AoiQ-FDH. As to the kind of experiment: flavin reductase activity, NADPH consumption. The class given is biochemical, Aspergillus oryzae. Particulars: no flavin reductase added; copurified FAD. The method, boiled down:
(§1)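 Enzyme is the FDH domain of AoiQ, expressed as a standalone protein apart from its methyltransferase domain. Flavin reductase activity was followed by consumption of NADH or NADPH, with no exogenous flavin reductase added. Steady-state KM, kcat and kcat/KM were reported for each nicotinamide cofactor.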

Experiment [2] relates to AoiQ-FDH. As to the kind of experiment: flavin reductase activity, NADH consumption. The format is biochemical, Aspergillus oryzae. As to conditions: no flavin reductase added; copurified FAD. In outline:
as §1

One may read the Km as the concentration of substrate that gives half-maximal velocity.

Turning to `NC(=O)C1=CN([C@@H]2O[C@H](COP(=O)(O)OP(=O)(O)OC[C@H]3O[C@@H](n4cnc5c(N)ncnc54)[C@H](OP(=O)(O)O)[C@@H]3O)[C@@H](O)[C@H]2O)C=CC1` [NADPH], the Km in the experiment on AoiQ-FDH [1] was 30.5 ± 6 µM. With `NC(=O)C1=CN([C@@H]2O[C@H](COP(=O)(O)OP(=O)(O)OC[C@H]3O[C@@H](n4cnc5c(N)ncnc54)[C@H](O)[C@@H]3O)[C@@H](O)[C@H]2O)C=CC1` [NADH], in the experiment on AoiQ-FDH [2], the Km is 43.5 ± 3.6 µM.

The values above are taken from paper PMC8434754 (Journal of the American Chemical Society, 2021).
